Measurements from ChEMBL document CHEMBL2029255, “Quantitative and site-directed chemical modification of hypocrellins toward direct drug delivery and effective photodynamic activity” (J Med Chem, 2012).
Values after ≈ are worked out from the molar mass of the structure shown. Active and inactive are the calls of the source. No cut-off for these calls is given here.

What was measured:
[1] = Solubility of the compound in phosphate buffered saline at pH 7.4 after 12 hrs; format: physicochemical
Procedure, shortened: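 Compound dissolved in PBS (pH 7.4) at a series of concentrations, kept 12 h in dark; absorption spectra recorded and absorbance plotted against concentration to derive solubility; mean of three independent experiments ± SEM.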

[2] = Photosensitization activity of the compound assessed as singlet oxygen production by DPA-bleaching method; format: physicochemical
[3] = 1-Octanol-phosphate buffered saline partition coefficient of the compound at pH 7.4
[4] = Drug uptake in liposomes after 2 hrs; format: ADME, subcellular, Liposome; conditions: artificial membrane
Procedure, shortened: (§1)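 Liposomes of egg phosphatidylcholine and cholesterol (film-ultrasonic method), 0.08 g/L in PBS pH 7.4. Compound from DMSO stock (2 mg/mL) diluted in PBS to 0–8 μM final, added to liposomes with stirring; absorption spectra recorded over time; peak absorbance plotted against concentration at the equilibration time (2, 4 or 5 h, depending on compound).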

[5] = test system: BGC-823; experiment: Cytotoxicity against human BGC823 cells assessed as cell death preincubated for 5 hrs in dark condition followed by irradiation with a 532 nm laser of 20 J/cm2 for 1000 seconds measured after 24 hrs by MTT assay; format: functional, cell-based; conditions: BGC-823, light or radiation study
Procedure, shortened: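 BGC823 cells in DMEM/5% FBS seeded at 5 × 10^5 cells/mL, 24 h at 37 °C, 5% CO2; photosensitizer (0, 19, 38, 57, 76 nM) in FBS-free DMEM, 5 h in dark; medium replaced, 532 nm laser irradiation 20 J/cm2 (20 mW/cm2) for 1000 s; 24 h dark; MTT 90 min, DMSO, OD 570 nm. IC50 = concentration killing 50% of cells.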

[6] = test system: BGC-823; experiment: Cytotoxicity against human BGC823 cells assessed as cell death up to 76 nM after 24 hrs by MTT assay; format: functional, cell-based
Procedure, shortened: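 Dark toxicity: BGC823 cells in DMEM/5% FBS seeded at 5 × 10^5 cells/mL, 24 h at 37 °C, 5% CO2; photosensitizer (0–76 nM) in FBS-free DMEM 5 h in dark; fresh medium, no irradiation, 24 h in dark; survival by MTT (90 min), formazan in DMSO, OD 570 nm.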

[7] = Drug uptake in liposomes after 4 hrs; format: ADME, subcellular, Liposome; conditions: artificial membrane; procedure, shortened: as §1
[8] = test system: BGC-823; experiment: Cellular uptake in human BGC823 cells at 1 uM after 5 hrs by laser confocal fluorescence microscope analysis; format: ADME, cell-based; conditions: bgc-823, 5 h
Procedure, shortened: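 BGC823 cells seeded on coverslips at 1 × 10^5, grown overnight at 37 °C, 5% CO2; medium removed, incubated with compound (1 μM) 5 h at 37 °C; rinsed three times with PBS, imaged by confocal microscopy with 488 nm argon laser excitation, emission 650–750 nm collected. Control without photosensitizer.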

[9] = Drug uptake in liposomes after 5 hrs; format: ADME, subcellular, Liposome; conditions: artificial membrane; procedure, shortened: as §1

solubility at 12 h [1] | PC [3] | Drug uptake [4] | Drug uptake [7] | Drug uptake [8] | Drug uptake [9] | SMILES | Activity [2] | IC50 [5] | Activity [6]
3900 µg/mL (≈ 5.88 mM) | 7.5 | – | – | – | – | COc1c2c3c4c(c(OC)c(=O)c5c(O)cc(OC)c(c6c(OC)cc(O)c(c1=O)c63)c54)C(/C(C)=N/CCCCS(=O)(=O)O)=C(C)C2 | 0.94 | 54 nM | inactive
1700 µg/mL (≈ 2.51 mM) | 9 | – | 6.5 µM | Active | – | COc1c2c3c4c(c(OC)c(=O)c5c(O)cc(OC)c(c6c(OC)cc(O)c(c1=O)c63)c54)C(/C(C)=N/CCCCCS(=O)(=O)O)=C(C)C2 | 0.98 | 22 nM | inactive
6600 µg/mL (≈ 10.2 mM) | 4.8 | – | – | – | – | COc1c2c3c4c(c(OC)c(=O)c5c(O)cc(OC)c(c6c(OC)cc(O)c(c1=O)c63)c54)C(/C(C)=N/CCCS(=O)(=O)O)=C(C)C2 | – | – | –

The remaining lines, values behind:

SMILES | solubility at 12 h [1] | PC [3] | Drug uptake [4] | Drug uptake [7] | Drug uptake [8] | Drug uptake [9] | Activity [2] | IC50 [5] | Activity [6]
COc1c2c3c4c(c(OC)c(=O)c5c(O)cc(OC)c(c6c(OC)cc(O)c(c1=O)c63)c54)C(/C(C)=N/CCCCCCS(=O)(=O)O)=C(C)C2 | 200 µg/mL (≈ 0.289 mM) | – | – | – | – | – | 1.01 | – | –
COc1c2c3c4c(c(NCCS(=O)(=O)O)c(=O)c5c(O)cc(OC)c(c6c(OC)cc(O)c(c1=O)c63)c54)CC(C)=C2C(C)=O | 9200 µg/mL (≈ 14.8 mM) | 2.2 | 3 µM | – | – | – | – | – | –
COC1=C(C(C)=O)C2=C(C)Cc3c(OC)c(=O)c(O)c4cc(OC)c5c(OC)cc(O)c6c(c2c3c4c56)C1=O | 4.6 µg/mL (≈ 0.0087 mM) | – | – | – | – | 7 µM | 0.76 | 40 nM | inactive
